Test results from ChEMBL document CHEMBL1137720, “New acyclic nucleosides analogues as potential analgesic, anti-inflammatory, anti-oxidant and anti-microbial derived from pyrimido[4,5-b]quinolines” (2009).

Legend:
Pseudomonas aeruginosa = assay: Antibacterial activity against Pseudomonas aeruginosa ATCC 10145 at 100 ug/disk after 24 to 48 hrs by agar disk diffusion method; assay type: functional; conditions: read-out: DIZ
Summary of the method: (§1)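 Agar disc diffusion used sterile 5 mm filter-paper discs loaded with 100 µg per disc, with DMSO as solvent. Plates were incubated 24–28 h at 37 °C and inhibition zone diameters measured: 6–10 mm slight, 11–15 mm moderate, >15 mm high. For MIC, discs carried varying amounts, and MIC was the lowest amount giving no visible growth.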

Staphylococcus aureus = assay: Antibacterial activity against Staphylococcus aureus ATCC 25923 at 100 ug/disk after 24 to 48 hrs by agar disk diffusion method; assay type: functional; conditions: read-out: DIZ; summary of the method: as §1
Rattus norvegicus [1] = assay: Antiinflammatory activity in Sprague-Dawley rat assessed as inhibition of carrageenan-induced paw edema after 4 hrs; assay type: functional
Summary of the method: (§2)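 Adult female Sprague-Dawley rats, 150–180 g, were used (n = 6 per group). Paw volume increase after carrageenan was read at 1, 2, 3 and 4 h. % edema inhibition was calculated against untreated controls. The reference drug was given orally at 10 mg/kg as an aqueous suspension.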

Mus musculus [2] = species: Mus musculus; assay: Analgesic activity in Swiss mouse assessed as reaction time after 30 mins by hot plate test; assay type: functional
Summary of the method: (§3)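 Swiss mice of both sexes, 25–30 g, were housed at 22 ± 1 °C on a 12 h light/dark cycle with free access to diet and water. Hot-plate testing followed Turner's method.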

Mus musculus [3] = species: Mus musculus; assay: Analgesic activity in Swiss mouse assessed as reaction time after 60 mins by hot plate test; assay type: functional; summary of the method: as §3
Mus musculus [4] = species: Mus musculus; assay: Analgesic activity in Swiss mouse assessed as reaction time after 90 mins by hot plate test; assay type: functional; summary of the method: as §3
[5] = Antioxidant activity in Sprague-Dawley rat erythrocytes assessed as ABTS-induced hemolysis after 1 hr; assay type: functional, Erythrocyte; parameters: concentration or dose not given beside the values
[6] = Antioxidant activity assessed as inhibition of ABTS-oxidation in 0.1 M phosphate buffer at pH 7; assay type: functional
Summary of the method: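 ABTS (60 µM, 2 mL) was mixed with MnO2 (25 mg/mL) in 0.1 M phosphate buffer pH 7, then shaken, centrifuged and filtered. Radical solution A734 was set to about 0.5. MeOH/buffer served as negative control.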

Escherichia coli = assay: Antibacterial activity against Escherichia coli ATCC 23566 at 100 ug/disk after 24 to 48 hrs by agar disk diffusion method; assay type: functional; conditions: read-out: DIZ; summary of the method: as §1
Candida albicans = assay: Antimicrobial activity against Candida albicans ATCC 14053 at 100 ug/disk after 5 days by agar disk diffusion method; assay type: functional; conditions: ATCC 14053, 120 h, read-out: DIZ
Aspergillus fumigatus = assay: Antimicrobial activity against Aspergillus fumigatus ATCC 96918 at 100 ug/disk after 5 days by agar disk diffusion method; assay type: functional; conditions: ATCC 96918, 120 h, read-out: DIZ
Rattus norvegicus [7] = assay: Antiinflammatory activity in Sprague-Dawley rat assessed as inhibition of carrageenan-induced paw edema after 1 hr; assay type: functional; summary of the method: as §2
Rattus norvegicus [8] = assay: Antiinflammatory activity in Sprague-Dawley rat assessed as inhibition of carrageenan-induced paw edema after 2 hrs; assay type: functional; summary of the method: as §2
Rattus norvegicus [9] = assay: Antiinflammatory activity in Sprague-Dawley rat assessed as inhibition of carrageenan-induced paw edema after 3 hrs; assay type: functional; summary of the method: as §2
Nucleic Acid = assay: Inhibition of bleomycin-induced DNA damage assessed as absorbance at 532 nm after 1 hr at 37 degC; assay type: nucleic-acid assay
Summary of the method: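 The 0.5 mL reaction contained calf thymus DNA (0.5 mg/mL), bleomycin sulfate (0.05 mg/mL), MgCl2 (5 mM), FeCl3 (50 µM) and compound at varying concentrations. After 1 h at 37 °C, the reaction was stopped with EDTA. TBA (1%) and HCl (25%) were added, followed by 10 min at 80 °C. After centrifugation, DNA damage was read as A532.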

Rattus norvegicus [10] = assay: Antiinflammatory activity in Sprague-Dawley rat assessed as inhibition of carrageenan-induced paw edema at 10 mg/kg, po after 4 hrs; assay type: functional; summary of the method: as §2
Rattus norvegicus [11] = assay: Antiinflammatory activity in Sprague-Dawley rat assessed as inhibition of carrageenan-induced paw edema at 10 mg/kg, po after 1 hr; assay type: functional; summary of the method: as §2
Rattus norvegicus [12] = assay: Antiinflammatory activity in Sprague-Dawley rat assessed as inhibition of carrageenan-induced paw edema at 10 mg/kg, po after 3 hrs; assay type: functional; summary of the method: as §2
Rattus norvegicus [13] = species: Rattus norvegicus; assay: animal or person; conditions: Sprague-Dawley, po, 2 h, read-out: INH

Row | SMILES | zone of inhibition at 100 µg/disc (Pseudomonas aeruginosa) [mm] | zone of inhibition at 100 µg/disc (Staphylococcus aureus) [mm] | inhibition (INH) (Rattus norvegicus [1]) [%] | Activity (Mus musculus [2]) [s] | Activity (Mus musculus [3]) [s] | Activity (Mus musculus [4]) [s] | Activity [5] [%] | inhibition [6] [%] | zone of inhibition at 100 µg/disc (Escherichia coli) [mm] | zone of inhibition at 100 µg/disc (Candida albicans) [mm] | zone of inhibition at 100 µg/disc (Aspergillus fumigatus) [mm] | inhibition (INH) (Rattus norvegicus [7]) [%] | inhibition (INH) (Rattus norvegicus [8]) [%] | inhibition (INH) (Rattus norvegicus [9]) [%] | deltaA (Nucleic Acid) | inhibition in vivo at 10 mg/kg (Rattus norvegicus [10]) [%] | inhibition in vivo at 10 mg/kg (Rattus norvegicus [11]) [%] | inhibition in vivo at 10 mg/kg (Rattus norvegicus [12]) [%] | inhibition in vivo at 10 mg/kg (Rattus norvegicus [13]) [%]
1 | O=C(O)c1cn(C2CC2)c2cc(N3CCNCC3)c(F)cc2c1=O [CIPROFLOXACIN] | 24 | 24 | – | – | – | – | – | – | – | – | – | – | – | – | – | – | – | – | –
2 | CC(=O)OC[C@@H](OC(C)=O)[C@H](OC(C)=O)[C@H](OC(C)=O)[C@@H](OC(C)=O)c1n[nH]c2nc3nc4c(c(-c5ccc(Cl)cc5)c3c(=O)n12)CCC/C4=C\c1ccc(Cl)cc1 | 10 | 10 | 17.19 | 2.65 | 2.667 | 2.483 | 8.33 | 42.6 | 14 | 11 | 11 | 21.88 | 14 | 18.48 | – | – | – | – | –
3 | CC(=O)Oc1ccccc1C(=O)O [ASPIRIN] | – | – | – | 5.1 | 7.683 | 8.65 | – | – | – | – | – | – | – | – | – | – | – | – | –
4 | O=C1O[C@H]([C@@H](O)CO)C(O)=C1O [ASCORBIC ACID] | – | – | – | – | – | – | 3.93 | – | – | – | – | – | – | – | 0.026 | – | – | – | –
5 | CC(=O)OC[C@@H](OC(C)=O)[C@@H](OC(C)=O)[C@H](/C=N/Nc1nc2nc3c(c(-c4ccc(Cl)cc4)c2c(=O)n1OC(C)=O)CCC/C3=C\c1ccc(Cl)cc1)OC(C)=O | 13 | 11 | 26.56 | 3.5 | 3.483 | 4.033 | 6.06 | 40.7 | 14 | 7 | 11 | 15.62 | 20.37 | 26.09 | – | – | – | – | –
6 | O=c1c2c(-c3ccc(Cl)cc3)c3c(nc2nc2[nH]nc([C@H](O)[C@H](O)[C@H](O)CO)n12)/C(=C/c1ccc(Cl)cc1)CCC3 | 18 | 22 | 39.81 | 3.55 | 5.35 | 6.667 | 3.42 | 68.8 | 18 | 13 | 13 | 46.88 | 40.58 | 39.06 | 0.045 | – | – | – | –
7 | COc1ccc2c(c1)c(CC(=O)O)c(C)n2C(=O)c1ccc(Cl)cc1 [INDOMETHACIN] | – | – | – | – | – | – | – | – | – | – | – | – | – | – | – | 57.8 | 50 | 65.2 | 58
8 | CC(=O)OC[C@@H](OC(C)=O)[C@@H](OC(C)=O)[C@@H](OC(C)=O)[C@@H](OC(C)=O)c1n[nH]c2nc3nc4c(c(-c5ccc(Cl)cc5)c3c(=O)n12)CCC/C4=C\c1ccc(Cl)cc1 | 12 | 13 | 19.57 | 2.483 | 2.667 | 2.633 | 8.18 | 40.7 | 14 | 11 | 12 | 18.75 | 14.8 | 13.28 | – | – | – | – | –
9 | NNc1nc2nc3c(c(-c4ccc(Cl)cc4)c2c(=O)[nH]1)CCC/C3=C\c1ccc(Cl)cc1 | 20 | 18 | 35.19 | 3.7 | 4.067 | 6.617 | 5.45 | 59.3 | 22 | 13 | 11 | 34.38 | 34 | 37.68 | – | – | – | – | –
10 | CC(=O)N1CCN(c2ccc(OCC3COC(Cn4ccnc4)(c4ccc(Cl)cc4Cl)O3)cc2)CC1 (configuration not stated) [KETOCONAZOLE] | – | – | – | – | – | – | – | – | – | 21 | 19 | – | – | – | – | – | – | – | –
11 | CC(=O)OC[C@@H](OC(C)=O)[C@@H](OC(C)=O)[C@@H](/C=N/Nc1nc2nc3c(c(-c4ccc(Cl)cc4)c2c(=O)n1OC(C)=O)CCC/C3=C\c1ccc(Cl)cc1)OC(C)=O | 15 | 13 | 22.22 | 3.667 | 3.483 | 4.583 | 30.75 | 35.2 | 14 | 10 | 8 | 18.75 | 28 | 28.98 | – | – | – | – | –
12 | O=c1c2c(-c3ccc(Cl)cc3)c3c(nc2nc2[nH]nc([C@H](O)[C@H](O)[C@H](O)[C@H](O)CO)n12)/C(=C/c1ccc(Cl)cc1)CCC3 | 22 | 19 | 40.62 | 4.65 | 7.4 | 9.567 | 4.23 | 81.5 | 24 | 12 | 16 | 62.5 | 44 | 42.03 | 0.026 | – | – | – | –
13 | O=c1c2c(-c3ccc(Cl)cc3)c3c(nc2nc2[nH]nc([C@@H](O)[C@H](O)[C@H](O)CO)n12)/C(=C/c1ccc(Cl)cc1)CCC3 | 19 | 20 | 46.67 | 3.6 | 5.933 | 8.433 | 3.51 | 66.7 | 20 | 12 | 16 | 40.62 | 52 | 45.31 | 0.05 | – | – | – | –
14 | O=c1[nH]c(=S)[nH]c2nc3c(c(-c4ccccc4)c12)CCC/C3=C\c1ccccc1 | 15 | 14 | 25 | 2.7 | 2.65 | 2.583 | 35.75 | 44.4 | 17 | 11 | 13 | 31.25 | 24 | 27.54 | – | – | – | – | –
15 | O=c1c2c(-c3ccc(Cl)cc3)c3c(nc2nc2[nH]nc([C@H](O)[C@@H](O)[C@@H](O)[C@H](O)CO)n12)/C(=C/c1ccc(Cl)cc1)CCC3 | 19 | 20 | 50 | 3.767 | 5.45 | 6.767 | 4.01 | 83.7 | 20 | 11 | 7 | 50 | 56 | 49.27 | 0.029 | – | – | – | –
